Laboratory results as given in ChEMBL document CHEMBL1135162, “Synthesis and evaluation of N-substituted 1,4-oxazepanyl Sordaricins as selective fungal EF-2 inhibitors” (2002).
Values after ≈ are worked out from the molar mass of the structure shown.

Columns and labels:
Format in all cases: functional
Nakaseomyces glabratus = assay: Tested for in vitro antifungal activity against Candida glabrata ATCC 90030
Outline: (§1)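 Microplate growth assay in RPMI1640 medium buffered at pH 7.0, incubated at 35 °C. MIC is the lowest test-compound concentration that inhibits fungal growth by 80%.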

Candida albicans [1] = assay: Tested for in vitro antifungal activity against Candida albicans ATCC 24433; outline: as §1
Candida albicans [2] = assay: Tested for in vitro antifungal activity against Candida albicans SANK51486; outline: as §1
Candida albicans [3] = assay: Tested for in vitro antifungal activity against Candida albicans SANK51486 in the presence of horse serum (20%)
Outline: (§2)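 RPMI1640 medium buffered at pH 7.0, with 20% horse serum added for the incubation. Microplates incubated at 35 °C. MIC is the lowest concentration giving 80% inhibition of fungal growth.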

Candida albicans [4] = assay: Tested for in vitro antifungal activity against Candida albicans ATCC 64550; outline: as §1
Candida tropicalis = assay: Tested for in vitro antifungal activity against Candida tropicalis ATCC750; outline: as §1
Candida parapsilosis = assay: Tested for in vitro antifungal activity against Candida parapsilosis ATCC 90018; conditions: Lodderomyces parapsilosis; outline: as §1
Candida albicans [5] = assay: Tested for in vitro antifungal activity against Candida albicans ATCC 24433 in the presence of horse serum (20%); outline: as §2
Cryptococcus neoformans = assay: Tested for in vitro antifungal activity against Cryptococcus neoformans TIMM1855
Outline: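 Yeast grown in microplates in yeast nitrogen base buffered at pH 7.0, incubated at 35 °C. MIC is the lowest concentration inhibiting growth by 80%.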

Aspergillus fumigatus = assay: Tested for in vitro antifungal activity against Aspergillus fumigatus ATCC 26430
Outline: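 Mould grown in microplates in RPMI1640 buffered at pH 7.0, incubated at 30 °C. MIC is the lowest test-compound concentration that inhibits growth by 80%.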

Candida albicans [6] = assay: Tested for in vitro antifungal activity against Candida albicans TIMM3164; outline: as §1

SMILES	MIC (Nakaseomyces glabratus) [mg/L]	MIC (Candida albicans [1]) [mg/L]	MIC (Candida albicans [2]) [mg/L]	MIC (Candida albicans [3]) [mg/L]	MIC (Candida albicans [4]) [mg/L]	MIC (Candida tropicalis) [mg/L]	MIC (Candida parapsilosis) [mg/L]	MIC (Candida albicans [5]) [mg/L]	MIC (Cryptococcus neoformans) [mg/L]	MIC (Aspergillus fumigatus) [mg/L]	MIC (Candida albicans [6]) [mg/L]
C=C(Br)CN1C[C@H](OCC23C[C@@H]4[C@H](C)CC[C@H]4C4(C=O)CC2C=C(C(C)C)C34C(=O)O)O[C@H](C)[C@@H](OC)C1 (stereo not given in full)	0.25 (≈ 0.42 µM)	0.031 (≈ 0.0521 µM)	0.016 (≈ 0.0269 µM)	0.5	0.031 (≈ 0.0521 µM)	0.125 (≈ 0.21 µM)	> 16	1	0.25 (≈ 0.42 µM)	> 16	0.031 (≈ 0.0521 µM)
COc1cccc(CN2C[C@H](OCC34C[C@@H]5[C@H](C)CC[C@H]5C5(C=O)CC3C=C(C(C)C)C45C(=O)O)O[C@H](C)[C@@H](OC)C2)c1 (stereo not given in full)	8 (≈ 13.4 µM)	0.063 (≈ 0.106 µM)	≤ 0.031	2	0.125 (≈ 0.21 µM)	0.5 (≈ 0.839 µM)	> 16	2	2 (≈ 3.36 µM)	> 16	0.063 (≈ 0.106 µM)
CO[C@H]1CN(Cc2ccc(C(F)(F)F)cc2)C[C@H](OCC23C[C@@H]4[C@H](C)CC[C@H]4C4(C=O)CC2C=C(C(C)C)C34C(=O)O)O[C@@H]1C (stereo not given in full)	8 (≈ 12.6 µM)	0.5 (≈ 0.789 µM)	0.25 (≈ 0.394 µM)	16	1 (≈ 1.58 µM)	2 (≈ 3.16 µM)	> 32	32	> 32	> 32	0.5 (≈ 0.789 µM)
CO[C@H]1CN(Cc2ccc(Cl)cc2)C[C@H](OCC23C[C@@H]4[C@H](C)CC[C@H]4C4(C=O)CC2C=C(C(C)C)C34C(=O)O)O[C@@H]1C (stereo not given in full)	1 (≈ 1.67 µM)	≤ 0.063	≤ 0.063	4	≤ 0.063	0.5 (≈ 0.833 µM)	> 32	8	4 (≈ 6.66 µM)	> 32	≤ 0.063
C=C(Cl)CN1C[C@H](OCC23C[C@@H]4[C@H](C)CC[C@H]4C4(C=O)CC2C=C(C(C)C)C34C(=O)O)O[C@H](C)[C@@H](OC)C1 (stereo not given in full)	0.125 (≈ 0.227 µM)	0.031 (≈ 0.0563 µM)	0.016 (≈ 0.0291 µM)	0.5	0.031 (≈ 0.0563 µM)	0.25 (≈ 0.454 µM)	16 (≈ 29.1 µM)	0.5	0.125 (≈ 0.227 µM)	> 16	0.031 (≈ 0.0563 µM)
C=C(Cl)CN1C[C@H](OCC23C[C@@H]4[C@H](C)CC[C@H]4C4(C=O)CC2C=C(C(C)C)C34C(=O)O)O[C@H](C)C1 (stereo not given in full)	0.125 (≈ 0.247 µM)	0.031 (≈ 0.0613 µM)	0.016 (≈ 0.0316 µM)	0.25	0.031 (≈ 0.0613 µM)	0.125 (≈ 0.247 µM)	8 (≈ 15.8 µM)	0.5	16 (≈ 31.6 µM)	> 16	0.031 (≈ 0.0613 µM)
C=C(CF)CN1C[C@H](OCC23C[C@@H]4[C@H](C)CC[C@H]4C4(C=O)CC2C=C(C(C)C)C34C(=O)O)O[C@H](C)[C@@H](OC)C1 (stereo not given in full)	0.5 (≈ 0.913 µM)	≤ 0.031	≤ 0.031	0.5	≤ 0.031	0.25 (≈ 0.456 µM)	> 16	0.5	0.25 (≈ 0.456 µM)	> 16	≤ 0.031
CO[C@H]1CN(CC2=CCCCC2)C[C@H](OCC23C[C@@H]4[C@H](C)CC[C@H]4C4(C=O)CC2C=C(C(C)C)C34C(=O)O)O[C@@H]1C (stereo not given in full)	4 (≈ 7.02 µM)	0.125 (≈ 0.219 µM)	0.063 (≈ 0.111 µM)	4	0.125 (≈ 0.219 µM)	1 (≈ 1.76 µM)	> 16	8	8 (≈ 14 µM)	> 16	0.125 (≈ 0.219 µM)
C=CCN1C[C@H](OCC23C[C@@H]4[C@H](C)CC[C@H]4C4(C=O)CC2C=C(C(C)C)C34C(=O)O)O[C@H](C)[C@@H](OC)C1 (stereo not given in full)	0.25 (≈ 0.485 µM)	0.063 (≈ 0.122 µM)	0.031 (≈ 0.0601 µM)	0.25	0.063 (≈ 0.122 µM)	0.5 (≈ 0.97 µM)	> 16	0.25	> 16	> 16	0.063 (≈ 0.122 µM)
C=CCCN1C[C@H](OCC23C[C@@H]4[C@H](C)CC[C@H]4C4(C=O)CC2C=C(C(C)C)C34C(=O)O)O[C@H](C)[C@@H](OC)C1 (stereo not given in full)	4 (≈ 7.55 µM)	0.125 (≈ 0.236 µM)	0.063 (≈ 0.119 µM)	–	0.25 (≈ 0.472 µM)	1 (≈ 1.89 µM)	> 16	–	> 16	> 16	0.125 (≈ 0.236 µM)
OC(Cn1cncn1)(Cn1cncn1)c1ccc(F)cc1F [FLUCONAZOLE]	–	–	–	–	4 (≈ 13.1 µM)	–	–	–	–	–	4 (≈ 13.1 µM)
